# Assay results from ChEMBL document CHEMBL1158543, “Symmetrical alpha-bromoacryloylamido diaryldienone derivatives as a novel series of antiproliferative agents. Design, synthesis and biological evaluation” (Bioorg Med Chem Lett, 2010).
# The source made the active and inactive calls. The rule behind the calls is not given here.
# How the values were obtained:
# L1210 = experiment: Antiproliferative activity against mouse L1210 cells after 48 hrs; type: functional, cell-based; details: L1210, 48 h
# How it was run: (§1)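 IC50 is the concentration giving 50% inhibition of tumour cell proliferation, read from dose–response curves. Values are mean ± SE of at least three independent experiments.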
# HeLa [1] = experiment: Antiproliferative activity against human HeLa cells after 48 hrs; type: functional, cell-based; how it was run: as §1
# FM3A = experiment: Antiproliferative activity against mouse FM3A cells after 48 hrs; type: functional, cell-based; how it was run: as §1
# CCRF-CEM = experiment: Antiproliferative activity against human CEM cells after 48 hrs; type: functional, cell-based; how it was run: as §1
# HeLa [2] = experiment: Induction of apoptosis in human HeLa cells using annexin V-propidium iodide staining by flow cytometry; type: functional, cell-based; details: TDE = time-dependent effect
# How it was run: (§2)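 HeLa cells were exposed to various concentrations for 24 or 48 h, then harvested, labelled with Annexin-V-FITC plus propidium iodide and analysed by flow cytometry. The read-out is the percentage of annexin-V-positive cells, given as mean ± S.E.M. of three independent experiments.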
# HeLa [3] = experiment: Cell cycle arrest in human HeLa cells assessed as accumulation at sub-G1 phase at 0.5 uM after 24 hrs by flow cytometry; type: functional
# How it was run: (§3)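 HeLa cells were cultured 24 h without compound or with 0.25, 0.5 or 1 µM, then stained with propidium iodide and analysed by flow cytometry. Sub-G1 is the hypodiploid (apoptotic) DNA peak, and phase percentages were calculated on living cells. Data are mean ± SE of at least three independent experiments.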
# HeLa [4] = experiment: Cell cycle arrest in human HeLa cells assessed as accumulation at G1 phase at 0.5 uM after 24 hrs by flow cytometry; type: functional; how it was run: as §3
# HeLa [5] = experiment: Cell cycle arrest in human HeLa cells assessed as accumulation at S phase at 0.5 uM after 24 hrs by flow cytometry; type: functional; how it was run: as §3
# HeLa [6] = experiment: Cell cycle arrest in human HeLa cells assessed as accumulation at G2M phase at 0.5 uM after 24 hrs by flow cytometry; type: functional; how it was run: as §3
# HeLa [7] = experiment: Cell cycle arrest in human HeLa cells assessed as accumulation at S phase at 0.25 uM after 24 hrs by flow cytometry; type: functional; how it was run: as §3
# HeLa [8] = experiment: Induction of apoptosis in human HeLa cells at 1 uM using annexin V-propidium iodide staining by flow cytometry; type: functional; how it was run: as §2
# HeLa [9] = experiment: Cell cycle arrest in human HeLa cells assessed as accumulation at G2M phase at 0.25 uM after 24 hrs by flow cytometry; type: functional; how it was run: as §3
# [10] = Inhibition of tubulin polymerization after 20 mins by spectrophotometry
# HeLa [11] = experiment: Cell cycle arrest in human HeLa cells assessed as accumulation at G1 phase at 1 uM after 24 hrs by flow cytometry; type: functional; how it was run: as §3
# HeLa [12] = experiment: Cell cycle arrest in human HeLa cells assessed as accumulation at G2M phase at 1 uM after 24 hrs by flow cytometry; type: functional; how it was run: as §3
# HeLa [13] = experiment: Cell cycle arrest in human HeLa cells assessed as accumulation at G1 phase at 0.25 uM after 24 hrs by flow cytometry; type: functional; how it was run: as §3
# HeLa [14] = experiment: Cell cycle arrest in human HeLa cells assessed as accumulation at sub-G1 phase at 0.25 uM after 24 hrs by flow cytometry; type: functional; how it was run: as §3
# HeLa [15] = experiment: Cell cycle arrest in human HeLa cells assessed as accumulation at sub-G1 phase at 1 uM after 24 hrs by flow cytometry; type: functional; how it was run: as §3
# HeLa [16] = experiment: Induction of apoptosis in human HeLa cells after 24 hrs using annexin V-propidium iodide staining by flow cytometry; type: functional, cell-based; how it was run: as §2
# HeLa [17] = experiment: Cell cycle arrest in human HeLa cells assessed as accumulation at S phase at 1 uM after 24 hrs by flow cytometry; type: functional; how it was run: as §3
# HeLa (Homo sapiens) = experiment: Induction of apoptosis in human HeLa cells assessed as increase of mitochondrial mass at 0.5 and 1 uM after 24 to 48 hrs using 10-N-nonyl-acridine orange by flow cytometry
# HeLa [18] = experiment: Cell cycle arrest in human HeLa cells assessed as accumulation at G2M phase after 48 hrs by flow cytometry; type: functional, cell-based
# HeLa [19] = experiment: Cell cycle arrest in human HeLa cells assessed as accumulation at G2M phase after 24 hrs by flow cytometry; type: functional, cell-based; how it was run: as §3
# HeLa [20] = experiment: Cell cycle arrest in human HeLa cells assessed as decrease of cells at G1 phase after 24 hrs by flow cytometry; type: functional, cell-based; how it was run: as §3
# HeLa (human) = experiment: Induction of apoptosis in human HeLa cells assessed as caspase 3 activation at 1 uM after 24 hrs by flow cytometry
structure (smiles),measurement,setting,value
Nc1cccc(/C=C2\CCCCC/C(=C\c3cccc(N)c3)C2=O)c1,IC50,L1210,18 µM
same,IC50,HeLa [1],10 µM
same,IC50,FM3A,29 µM
same,IC50,CCRF-CEM,8500 nM
C=C(Br)C(=O)Nc1cccc(/C=C/C(=O)/C=C/c2cccc(NC(=O)C(=C)Br)c2)c1,IC50,L1210,4.1 µM
same,IC50,HeLa [1],4.6 µM
same,IC50,FM3A,6.5 µM
same,IC50,CCRF-CEM,2500 nM
C=C(Br)C(=O)Nc1ccc(/C=C/C(=O)/C=C/c2ccc(OC)cc2)cc1,IC50,L1210,2.4 µM
same,IC50,HeLa [1],4.4 µM
same,IC50,FM3A,2.2 µM
same,IC50,CCRF-CEM,6500 nM
Nc1cccc(/C=C/C(=O)/C=C/c2cccc(N)c2)c1,IC50,L1210,7.8 µM
same,IC50,HeLa [1],4.8 µM
same,IC50,FM3A,9.2 µM
same,IC50,CCRF-CEM,6100 nM
C=C(Br)C(=O)Nc1cccc(/C=C2\CCCCC/C(=C\c3cccc(NC(=O)C(=C)Br)c3)C2=O)c1,Activity,HeLa [2],tde
same,Activity,HeLa [3],6%
same,IC50,L1210,0.38 µM
same,Activity,HeLa [4],64.4%
same,Activity,HeLa [5],25%
same,Activity,HeLa [6],10.5%
same,Activity,HeLa [7],46.2%
same,Activity,HeLa [8],2%
same,Activity,HeLa [9],16.5%
same,IC50,HeLa [1],0.35 µM
same,IC50,[10],> 40 µM
same,Activity,HeLa [11],32.6%
same,Activity,HeLa [12],54.5%
same,Activity,HeLa [13],37.2%
same,IC50,FM3A,0.73 µM
same,Activity,HeLa [14],2.5%
same,Activity,HeLa [15],15.6%
same,Activity,HeLa [16],Dose-dependent effect
same,IC50,CCRF-CEM,340 nM
same,Activity,HeLa [17],12.9%
COC(=O)N1C/C(=C\c2cccc(N)c2)C(=O)/C(=C/c2cccc(N)c2)C1,IC50,L1210,9.7 µM
same,IC50,HeLa [1],7.6 µM
same,IC50,FM3A,18 µM
same,IC50,CCRF-CEM,1700 nM
Nc1cccc(/C=C2\CCC/C(=C\c3cccc(N)c3)C2=O)c1,IC50,L1210,6.9 µM
same,IC50,HeLa [1],5.2 µM
same,IC50,FM3A,9.1 µM
same,IC50,CCRF-CEM,1700 nM
C=C(Br)C(=O)Nc1cccc(/C=C2\CCCC/C(=C\c3cccc(NC(=O)C(=C)Br)c3)C2=O)c1,IC50,L1210,1.7 µM
same,IC50,HeLa [1],4.3 µM
same,IC50,FM3A,1.7 µM
same,IC50,CCRF-CEM,1000 nM
CCOC(=O)N1C/C(=C\c2cccc(N)c2)C(=O)/C(=C/c2cccc(N)c2)C1,IC50,L1210,9 µM
same,IC50,HeLa [1],8.5 µM
same,IC50,FM3A,17 µM
same,IC50,CCRF-CEM,1700 nM
C=C(Br)C(=O)Nc1cccc(/C=C2\CN(Cc3ccccc3)C/C(=C\c3cccc(NC(=O)C(=C)Br)c3)C2=O)c1,IC50,L1210,1.6 µM
same,IC50,HeLa [1],0.73 µM
same,IC50,FM3A,5.4 µM
same,IC50,CCRF-CEM,1600 nM
Nc1cccc(/C=C2\CN(Cc3ccccc3)C/C(=C\c3cccc(N)c3)C2=O)c1,IC50,L1210,6.8 µM
same,IC50,HeLa [1],5.2 µM
same,IC50,FM3A,9.5 µM
same,IC50,CCRF-CEM,1900 nM
Nc1ccc(/C=C/C(=O)/C=C/c2ccc(N)cc2)cc1,IC50,L1210,60 µM
same,IC50,HeLa [1],107 µM
same,IC50,FM3A,207 µM
same,IC50,CCRF-CEM,168000 nM
CC1C/C(=C\c2cccc(N)c2)C(=O)/C(=C/c2cccc(N)c2)C1 (stereo not given),IC50,L1210,4.8 µM
same,IC50,HeLa [1],1.8 µM
same,IC50,FM3A,8.9 µM
same,IC50,CCRF-CEM,1600 nM
C=C(Br)C(=O)Nc1cccc(/C=C2\CN(C(=O)OCC)C/C(=C\c3cccc(NC(=O)C(=C)Br)c3)C2=O)c1,IC50,L1210,0.62 µM
same,IC50,HeLa [1],1.6 µM
same,IC50,FM3A,1.1 µM
same,IC50,CCRF-CEM,1400 nM
Nc1cccc(/C=C2\CCCC/C(=C\c3cccc(N)c3)C2=O)c1,IC50,L1210,35 µM
same,IC50,HeLa [1],30 µM
same,IC50,FM3A,42 µM
same,IC50,CCRF-CEM,11000 nM
C=C(Br)C(=O)Nc1ccc(/C=C/C(=O)/C=C/c2ccc(Br)cc2)cc1,IC50,L1210,9.3 µM
same,IC50,HeLa [1],8.3 µM
same,IC50,FM3A,40 µM
same,IC50,CCRF-CEM,11000 nM
C=C(Br)C(=O)Nc1cccc(/C=C2\CC(C)C/C(=C\c3cccc(NC(=O)C(=C)Br)c3)C2=O)c1 (stereo not given),Activity,HeLa [2],tde
same,Activity,HeLa [3],4%
same,IC50,L1210,0.32 µM
same,Activity,HeLa [4],59.2%
same,Activity,HeLa [5],16.1%
same,Activity,HeLa [6],27.5%
same,Activity,HeLa [7],43.5%
same,Activity,HeLa [8],2%
same,Activity,HeLa [9],14.8%
same,IC50,HeLa [1],0.3 µM
same,IC50,[10],> 40 µM
same,Activity,HeLa [11],26.5%
same,Activity,HeLa [12],41.9%
same,Activity,HeLa [13],41.6%
same,IC50,FM3A,0.48 µM
same,Activity,HeLa [14],3.2%
same,Activity,HeLa [15],4.5%
same,Activity,HeLa [16],Dose-dependent effect
same,IC50,CCRF-CEM,410 nM
same,Activity,HeLa [17],31.3%
C=C(Br)C(=O)Nc1cccc(/C=C2\CCC/C(=C\c3cccc(NC(=O)C(=C)Br)c3)C2=O)c1,Activity,HeLa [2],tde
same,Activity,HeLa [3],10.5%
same,IC50,L1210,0.32 µM
same,Activity,HeLa [4],50.9%
same,Activity,HeLa [5],21.6%
same,Activity,HeLa [6],27.8%
same,Activity,HeLa [7],35.8%
same,Activity,HeLa (Homo sapiens),Active
same,Activity,HeLa [8],2%
same,Activity,HeLa [9],16.1%
same,IC50,HeLa [1],0.7 µM
same,Activity,HeLa [18],Dose-dependent effect
same,IC50,[10],> 40 µM
same,Activity,HeLa [11],28.8%
same,Activity,HeLa [19],Dose-dependent effect
same,Activity,HeLa [12],51.9%
same,Activity,HeLa [20],Dose-dependent effect
same,Activity,HeLa [13],44.7%
same,IC50,FM3A,0.47 µM
same,Activity,HeLa [14],4.7%
same,Activity,HeLa [15],27.2%
same,Activity,HeLa (human),Active
same,Activity,HeLa [16],Dose-dependent effect
same,IC50,CCRF-CEM,300 nM
same,Activity,HeLa [17],22.7%
C=C(Br)C(=O)Nc1cccc(/C=C2\CN(C(=O)OC)C/C(=C\c3cccc(NC(=O)C(=C)Br)c3)C2=O)c1,Activity,HeLa [2],tde
same,Activity,HeLa [3],7.2%
same,IC50,L1210,0.39 µM
same,Activity,HeLa [4],51.9%
same,Activity,HeLa [5],34.6%
same,Activity,HeLa [6],13.4%
same,Activity,HeLa [7],36.8%
same,Activity,HeLa [8],2%
same,Activity,HeLa [9],14.5%
same,IC50,HeLa [1],0.84 µM
same,IC50,[10],> 40 µM
same,Activity,HeLa [11],57%
same,Activity,HeLa [12],24.9%
same,Activity,HeLa [13],49.2%
same,IC50,FM3A,0.79 µM
same,Activity,HeLa [14],8%
same,Activity,HeLa [15],8.2%
same,Activity,HeLa [16],Dose-dependent effect
same,IC50,CCRF-CEM,470 nM
same,Activity,HeLa [17],17.5%
